Measured values of several laboratories.
Lines come from different studies, so protocols differ.
Target: Serine/threonine-protein kinase Nek6 (NEK6, Homo sapiens, UniProt Q9HC98)
Read-out: enzyme activity
Mode: inhibitor

SMILES | technique | tested at | remaining activity
Cc1ccc(C(=O)Nc2ccc(CN3CCN(C)CC3)c(C(F)(F)F)c2)cc1C#Cc1cnc2cccnn12 |  | 23.5 nM | 100%
CC(C)(O)[C@H]1CC[C@H](Nc2ccc3ncc(-c4cccc(C(F)(F)F)c4)n3n2)CC1 |  | 1 µM | 99.7%
FC(F)c1nc2ccccc2n1-c1nc(N2CCOCC2)nc(N2CCOCC2)n1 |  | 10 µM | 83%
CC(C)(C)C(=O)c1sc(NC2CCCCC2)nc1N |  | 10 µM | 100%
Cc1[nH]c(/C=C2\C(=O)Nc3ccc(F)cc32)c(C)c1C(=O)N[C@H]1CCN(C(=O)N(C)C)C1 |  | 0.1 µM | 131%
Cc1cnc(NC2CCOCC2)nc1-n1cnc(C(=O)NC(CN)c2cc(F)cc(Cl)c2)c1 (stereo not drawn) | radiometric | 1 µM | 55%
CCN(CC)CCNC(=O)c1c(C)[nH]c(/C=C2\C(=O)Nc3ccc(F)cc32)c1C |  | 1 µM | 103%
CC(C)(C)c1nc(-c2cccc(NS(=O)(=O)c3c(F)cccc3F)c2F)c(-c2ccnc(N)n2)s1 | radiometric | 1 µM | 99%
O=C(Nc1cnn(-c2csc(C(=O)NC3COC3)c2)c1)Nc1ccccc1Cl |  | 5 µM | 99.6%
COc1cc(Nc2cnc(C#N)c(O[C@H](C)CN(C)C)n2)ncc1-c1cnn(C)c1 | radiometric | 10 µM | 96%
Cc1ccc(Nc2nccc(N(C)c3ccc4c(C)n(C)nc4c3)n2)cc1S(N)(=O)=O |  | 0.5 µM | 96.1%
O=C(Nc1cnn(-c2csc(C(=O)NC3COC3)c2)c1)Nc1c(F)cccc1Cl |  | 5 µM | 86.8%
